From PubChem
PolyA inhibitor: yeast polyadenylation inhibition; S. cerevisiae SKY197-pL101 polyadenylation reporter, beta-gal luminescence; efflux-impaired pdr1/pdr3 knockout yeast; score 100 = 6 SD above DMSO; activity score, % at 12 µM; 300,000 compounds, 0.02% hits;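 active = lowest replicate activity score at least 50, where 100 means six control SD above control mean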;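 note: yeast exposed to compound for 9 h at 30 °C; higher score means more reporter readthrough which indicates perturbed polyadenylation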
APOBEC3A inh: human APOBEC3A DNA deaminase inhibition | P31941 | recombinant A3A, FAM/TAMRA ssDNA deamination fluorescence | inhibition, % at 20 µM | 330,000 compounds, 0.41% hits | AID 493011;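 active = at least 40% inhibition at 20 µM here, with at most 30% in a related deaminase screen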
Target sequence (P31941 whole entry, looked up): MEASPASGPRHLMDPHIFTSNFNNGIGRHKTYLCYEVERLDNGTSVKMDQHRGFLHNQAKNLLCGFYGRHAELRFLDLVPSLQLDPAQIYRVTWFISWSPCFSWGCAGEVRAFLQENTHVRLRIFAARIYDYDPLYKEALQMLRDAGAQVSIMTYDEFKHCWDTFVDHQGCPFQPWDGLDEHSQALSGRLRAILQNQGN
APOBEC3G inh: blocks human APOBEC3G single-stranded DNA deamination. Q9HC16. recombinant A3G, ssDNA deamination FAM/TAMRA fluorescence. inhibition, % at 20 µM. AID 493012. 330,000 compounds, 0.28% hits;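 active = inhibition of at least 40% at 20 µM, with no more than 30% in the related APOBEC3A deaminase screen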
AHR act: human AHR activation; 320,000 compounds, 2.5% hits; activation, % at 5 µM; AHR-responsive luciferase reporter cells, luminescence; AID 2796; P35869; in the data active = activation above about 47%
UCH37 DUB inh: human UCH37 deubiquitinating enzyme inhibition | Q9Y5K5 | purified proteasome/UCH37, Ub-AMC cleavage fluorescence | inhibition, % (concentration not given with the values) | 330,000 compounds, 0.33% hits | AID 588478;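 active = mean inhibition over replicate wells above about 20%, limit read from the data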
Target sequence (Q9Y5K5 whole entry, looked up): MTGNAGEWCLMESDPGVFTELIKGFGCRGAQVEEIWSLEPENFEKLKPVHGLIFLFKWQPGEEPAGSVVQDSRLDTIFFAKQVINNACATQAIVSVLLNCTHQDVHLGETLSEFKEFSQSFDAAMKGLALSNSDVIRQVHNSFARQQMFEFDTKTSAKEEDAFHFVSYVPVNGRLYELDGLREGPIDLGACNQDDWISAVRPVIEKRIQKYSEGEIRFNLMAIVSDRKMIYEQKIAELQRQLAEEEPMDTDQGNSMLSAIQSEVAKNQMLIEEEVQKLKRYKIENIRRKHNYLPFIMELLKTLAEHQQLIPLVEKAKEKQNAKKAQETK
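Test system – human UCH37 enzyme supplied as purified proteasome complex · Incubation – 30 min preincubation with enzyme, 25 min cleavage at room temperature · Detection – AMC fluorescence from Ub-AMC cleavage, excitation 355 nm, emission 460 nm · Benchmarks – no-proteasome wells (full inhibition) and compound-free wells (no inhibition)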
Arr AP2 block: inhibitors of human beta-arrestin and AP2 interaction; FITC-arrestin peptide / GST-AP2 beads, flow cytometry; AP2 beta2 appendage carries R879A mutation; inhibition, % at 10 µM; 340,000 compounds, 0.31% hits; AID 504490;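 active = inhibition above a set limit, near 3 SD of compounds lacking own fluorescence, cut at about 54% in these data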
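System: GST-AP2 R879A glutathione beads. Medium: PBS with 0.05% Tween 20 and 0.1% BSA. Also added: FITC-arrestin peptide, 50 nM. Incubation: 12 min plus 1 h, RT. Measured by: high-throughput flow cytometry of beads, ex 488, em 535 nm. Evaluation: percent drop in bead-associated FITC signal.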
A3A conf: APOBEC3A (human) deaminase inhibition, confirmed; recombinant A3A, ssDNA deaminase UDG fluorescence assay; shares compounds with APOBEC3A inh; AID 493151; inhibition, % at 20 µM; 1,400 compounds, 63% hits;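 active = inhibition reaching a set limit, 80% of the first screen's cutoff, at 20 µM in any replicate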
UDG ctr A3A: UDG inhibition in APOBEC3A counter-screen. shares compounds with APOBEC3A inh. UDG counterscreen, FAM/TAMRA uracil oligo fluorescence. inhibition, % at 20 µM. 1,000 tested, under 10 active; call rule not given here
Hits are given with their value; n = inactive; x = not tested or not shown. Only some compounds are listed: those with a hit (about 3.4% of all), similar ones and a draw of the others.

SMILES	PolyA inhibitor	APOBEC3A inh	APOBEC3G inh	AHR act	UCH37 DUB inh	Arr AP2 block	A3A conf	UDG ctr A3A
O=C(Nn1c(-c2ccncc2)nc2ccccc2c1=O)c1ccc(Br)cc1	n	n	n	n	n	n	x	x
COc1ccc(C=NNC(=O)Cc2cccs2)cc1	x	x	x	x	n	x	x	x
Clc1ccc(C=NNc2nn[nH]n2)cc1	x	x	x	x	n	x	x	x
COc1ccc(OC)c(C=NNC(=O)c2cc3c(ccc4ccccc43)o2)c1	x	x	x	x	n	x	x	x
CNC(=O)N(O)C1N(N=Cc2ccccc2F)C(=S)SC1(C)C (stereo unspecified)	x	x	x	x	n	x	x	x
O=C(Cc1cccs1)NNC(=S)NCc1ccco1	n	78	n	n	n	n	n	n
CCc1ccccc1NC(=O)CSc1nnc(CNC(=O)c2ccco2)n1C	n	n	n	n	n	n	x	x
CN(CC(=O)Nc1c(Cl)cccc1Cl)C(=O)c1cccc(-n2cccc2)c1	n	71	n	n	n	n	53	n
O=C(c1cc2cc([N+](=O)[O-])ccc2oc1=O)n1cccn1	n	59	n	n	n	n	39	x
C=CCc1cccc(/C=N/NC(=O)c2ccccc2Br)c1O	n	n	n	n	x	n	x	x
O=C(COc1cccc(Cl)c1)NN=Cc1cc2ccccc2nc1Cl	x	x	x	x	n	x	x	x
CCN(CC)c1ccc(C=NNC(=O)c2cccc(S(=O)(=O)Nc3ccccc3OC)c2)c(O)c1	x	x	x	x	n	x	x	x
COc1cc(/C=C/c2cc[n+](C)cc2)ccc1OCC(=O)Nc1ccc(Cl)c(Cl)c1	n	81	n	n	n	n	78	n
COc1cc(C(N)=O)cc(Br)c1OC	n	43.9	n	n	n	n	47.4	n
COc1cc(C=NNC(=S)Nc2cccc(C(=O)O)c2)cc(OC)c1OC	x	x	x	x	n	x	x	x
O=C(ON=Cc1ccc(Cl)cc1)C1CCCCC1	x	x	x	x	n	x	x	x
CCN1/C(=C2\C(=O)N(c3ccccc3)N=C2C)C=Cc2cc(C)ccc21	n	49	n	n	n	n	n	x
CNC(=O)CN(CCc1ccccc1)S(=O)(=O)c1ccc(OC)cc1	n	45	n	n	n	n	n	x
COc1ccc(NC(=O)c2cc3c(Cl)nc4ccccc4c3s2)cc1OC	n	n	n	n	n	n	x	x
CC[n+]1cc(-c2ccccc2)nc(N2CCOCC2)n1	n	51	n	n	n	n	67	x
C/C(=N\Nc1ccc(Cl)c(C(=O)O)c1)c1cccs1	n	41.5	n	n	x	n	n	x
CON=Cc1ccc(N2CCN(C(=O)c3ccc(Cl)cc3Cl)CC2)c([N+](=O)[O-])c1	x	x	x	x	n	x	x	x
O=C(Nc1ccc(Cl)cc1)c1ccc2c(=O)n3c(nc2c1)CCCCC3	n	52	n	n	n	n	n	x
Cc1nc2ccc(C(=O)O)cc2c2c1CC(C)S2 (stereo unspecified)	n	43	n	n	n	n	46	n
CC1=NC(=O)C(N=Nc2cccc(C(=O)O)c2)N1c1ccccc1 (stereo unspecified)	x	43	n	n	n	n	63	n
SMILES	PolyA inhibitor	APOBEC3A inh	APOBEC3G inh	AHR act	UCH37 DUB inh	Arr AP2 block	A3A conf	UDG ctr A3A
COc1cc(C=NNc2cc(C)nc(N)n2)ccc1O	x	x	x	x	n	x	x	x
COc1cc(C(=O)NN=Cc2coc3ccc(Cl)cc3c2=O)ccc1O	x	x	x	x	n	x	x	x
CC(=O)c1c(N2CCCC2)[nH]c(-c2ccccc2)nc1=S	n	n	n	n	n	n	x	x
CC(=O)c1ccc(OCCCC(=O)NC2CCCCC2C)cc1 (stereo unspecified)	n	n	n	n	n	n	x	x
O=C(NC1CCCc2ccccc21)c1cc(Cl)ccn1 (stereo unspecified)	n	61.7	n	n	n	n	n	x
Cc1cc(-c2n[nH]c(=S)n2N=Cc2ccccc2[N+](=O)[O-])n[nH]1	x	x	x	x	n	x	x	x
Cc1ccc2oc(-c3ccccc3C(=O)O)cc(=O)c2c1	n	n	n	n	n	n	x	x
O=C(NCc1ccccc1Cl)c1cc(=O)[nH]c2ccccc12	n	51.6	n	n	n	n	n	x
Cc1nnc(NC(=O)C(C)Sc2nncn2C)s1 (stereo unspecified)	n	69	n	n	n	n	n	n
CCC(=NNS(=O)(=O)c1ccc(Cl)cc1)c1ccc(O)cc1	x	x	x	x	n	x	x	x
COC(=O)c1cccc(Cn2c(Cl)c(C=NNC(=O)c3ccco3)sc2=O)c1	x	x	x	x	n	x	x	x
CC(C)(C)C1CCC(OC(=O)C[N+]2(C)CCCCC2)CC1 (stereo unspecified)	n	90	n	n	n	n	84	n
CC(=NO)C(=O)NCC1CCNCC1	x	x	x	x	n	x	x	x
COc1cc(Nc2cccc[n+]2C)cc(OC)c1OC	n	69.4	n	n	n	n	61.5	n
C[C@H](NC(=O)c1ccccc1Cl)C(=O)NCc1cccs1	n	59.3	n	n	n	n	n	x
O=C(NN=Cc1ccc(F)cc1)c1ccc(-n2cnnn2)cc1	x	x	x	x	n	x	x	x
O=C(Cc1noc2ccccc12)Nc1ccc2ccccc2c1	n	47	n	n	n	n	n	n
Cc1ccc2nc(SC(C)C(=O)N3CCCCC3)[nH]c2c1 (stereo unspecified)	n	n	n	n	n	n	x	x
ON=CCCn1c(=S)sc2ccccc21	x	x	x	x	n	x	x	x
O=c1cc(-c2ccc(F)cc2F)[nH]c2ccccc12	n	n	n	n	x	x	x	x
O=C(Nc1ccc(Br)cn1)c1coc(=O)c(Br)c1	n	62.1	n	n	n	n	20.8	n
Cc1ccc(N2C(=O)c3ccc(N)cc3C2=O)cc1C	n	n	n	n	n	n	x	x
O=C(CCc1ccc(S(=O)(=O)NC2CCCCC2)cc1)Nc1ccccc1	n	n	n	n	n	n	x	x
Cc1cc(C)cc(N2CC(c3nc4ccccc4n3C)CC2=O)c1 (stereo unspecified)	n	58	n	n	n	n	46	n
CCOc1ccc(OCc2cccc(C(=O)NN=Cc3cccnc3)c2)cc1	x	x	x	x	n	x	x	x
COc1ccc(OC)c(C2CC(=O)N3CN(c4cccc(Cl)c4C)CSC3=C2C#N)c1 (stereo unspecified)	n	n	n	n	n	n	x	x
CCOc1cc(C=NNc2nc(=O)[nH]nc2C)ccc1O	x	x	x	x	n	x	x	x
Cc1cc(C)cc(N=C2NC(=O)/C(=C/c3cccs3)S2)c1	n	42	n	56	n	n	n	x
CC(C)CC1CCCCC1OC(=O)C[N+]1(C)CCCCC1 (stereo unspecified)	n	81	n	n	n	n	75	n
